Results: ChEMBL document CHEMBL4130443, “Targeting breast cancer stem cells by novel HDAC3-selective inhibitors” (Eur J Med Chem, 2017)
Active and inactive are the calls of the source. The calls are words filed in the database; no cut-off is given here.

Tests used:
[1] = molecular target: Histone deacetylase 3 (Homo sapiens) (UniProt O15379); test: Inhibition of HDAC3 in human MDA-MB-231 cells assessed as reduction in beta-catenin expression at 0.5 to 5 uM by immunoblotting; type: cell-based
How it was run: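 Monolayer cells treated in 5% FBS at graded concentrations. Lysed in SDS/EDTA/Tris pH 8.1 buffer, equal protein immunoblotted with primary antibodies 1:1000 overnight at 4°C. Detected by ECL for phospho-Akt, β-catenin and histone H3 pan/H3K9 acetylation.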

[2] = molecular target: T1, Protein deacetylase HDAC6 (Homo sapiens) (UniProt Q9UBN7); test: Inhibition of human HDAC6 at 1 uM using p53 (379 to 382 residues) derived fluorogenic peptide RHKKAc
T1 sequence (whole entry): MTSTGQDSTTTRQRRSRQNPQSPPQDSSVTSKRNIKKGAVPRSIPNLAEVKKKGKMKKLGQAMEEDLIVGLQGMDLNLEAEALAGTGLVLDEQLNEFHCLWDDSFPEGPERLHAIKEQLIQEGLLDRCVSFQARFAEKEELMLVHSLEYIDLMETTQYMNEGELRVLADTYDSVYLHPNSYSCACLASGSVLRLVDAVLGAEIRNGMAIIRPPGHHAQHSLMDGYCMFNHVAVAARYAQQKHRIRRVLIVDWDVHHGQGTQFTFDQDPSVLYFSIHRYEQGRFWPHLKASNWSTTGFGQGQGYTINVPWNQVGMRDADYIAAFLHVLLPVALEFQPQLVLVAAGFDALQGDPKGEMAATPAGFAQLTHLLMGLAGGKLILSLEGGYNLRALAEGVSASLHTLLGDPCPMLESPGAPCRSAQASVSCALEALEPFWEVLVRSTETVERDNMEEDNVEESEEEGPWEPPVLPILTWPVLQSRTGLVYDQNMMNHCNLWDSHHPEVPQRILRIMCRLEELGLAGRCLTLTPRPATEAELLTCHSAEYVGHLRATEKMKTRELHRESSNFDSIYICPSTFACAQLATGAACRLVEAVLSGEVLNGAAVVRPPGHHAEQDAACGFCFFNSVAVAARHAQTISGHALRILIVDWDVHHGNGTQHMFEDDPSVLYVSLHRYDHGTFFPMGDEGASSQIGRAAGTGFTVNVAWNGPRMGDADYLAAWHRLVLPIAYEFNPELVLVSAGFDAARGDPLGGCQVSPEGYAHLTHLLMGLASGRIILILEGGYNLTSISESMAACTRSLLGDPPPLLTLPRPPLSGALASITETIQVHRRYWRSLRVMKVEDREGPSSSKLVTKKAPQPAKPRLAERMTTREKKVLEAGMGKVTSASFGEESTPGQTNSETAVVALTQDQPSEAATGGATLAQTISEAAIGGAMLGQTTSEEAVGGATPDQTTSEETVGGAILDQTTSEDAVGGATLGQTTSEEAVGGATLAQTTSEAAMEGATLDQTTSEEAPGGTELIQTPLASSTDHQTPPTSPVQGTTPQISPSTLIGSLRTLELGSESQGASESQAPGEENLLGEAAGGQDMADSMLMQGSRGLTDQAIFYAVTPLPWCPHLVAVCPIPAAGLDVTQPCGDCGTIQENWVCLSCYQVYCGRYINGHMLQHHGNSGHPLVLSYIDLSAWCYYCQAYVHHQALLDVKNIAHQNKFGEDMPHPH
How it was run: (§1)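 Isoform profiling run by a commercial vendor with compounds at 1 µM. Values are percent inhibition, each the average of two determinations.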

[3] = molecular target: Histone deacetylase 5 (Homo sapiens) (UniProt Q9UQL6); test: Inhibition of human HDAC5 at 1 uM using Boc-Lys(trifluoroacetyl)-AMC substrate; how it was run: as §1
Histone deacetylase 1 [4] = molecular target: T2, Histone deacetylase 1 (Homo sapiens, UniProt Q13547); test: Inhibition of human HDAC1 using p53 (379 to 382 residues) derived fluorogenic peptide RHKKAc
[5] = molecular target: Histone deacetylase 3/Nuclear receptor corepressor 2 (HDAC3/NCoR2) (Homo sapiens, UniProt O15379); test: Inhibition of human HDAC3/NCOR2 using p53 (379 to 382 residues) derived fluorogenic peptide RHKKAc; type: protein-complex assay
Histone deacetylase 1 [6] = molecular target: T2, Histone deacetylase 1; test: Inhibition of human HDAC1 at 1 uM using p53 (379 to 382 residues) derived fluorogenic peptide RHKKAc; how it was run: as §1
MDA-MB-231 [7] = test: Inhibition of mammosphere formation of human MDA-MB-231 cells incubated for 7 days; conditions: MDA-MB-231, 168 h
MDA-MB-231 [8] = test: Effect on beta-catenin mRNA expression in human MDA-MB-231 cells at 0.5 to 5 uM by RT-PCR method; type: cell-based; conditions: mda-mb-231, 5 µM
How it was run: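 Monolayer cells treated at graded concentrations. Total RNA isolated with TRIzol. β-catenin mRNA assessed by RT-PCR with β-actin as reference.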

MDA-MB-231 [9] = test: Growth inhibition of human MDA-MB-231 cells incubated for 48 to 72 hrs by crystal violet staining based assay; type: functional, cell-based
How it was run: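 Cells plated at 5000/well and left overnight, then treated in 5% FBS for 24, 48 and 72 h. Washed with PBS, stained 20 min with 0.5% crystal violet in 20% methanol, stain solubilized in 2% SDS, absorbance read at 550. Growth inhibition calculated as (1-Nt/Nc) x 100 against vehicle wells. N = 6.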

MDA-MB-231 [10] = test: Induction of tumor growth dela of human MDA-MB-231 cells xenografted in NOD/SCID mouse injected with cells pretreated with 5 uM compound for 48 hrs assessed as reduction in tumor volume at 100 mg/kg, po dosed via gavage once daily starting on day 2 post injection and continuing through day 26; type: functional, organism-based
How it was run: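 Cells pretreated 48 h with 5 µM compound or DMSO, trypsinized and injected at 50,000 cells/0.1 ml in 50% Matrigel into the left 4th inguinal mammary fat pad of female NOD/SCID mice (N = 10 per group). Dosed 100 mg/kg by oral gavage once daily in 0.5% methylcellulose/0.1% Tween 80 in water. Caliper volume = (width² x length) x 0.52. Incidence by log-rank test, volume at day 27 by t-test.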

[11] = molecular target: T3, Histone deacetylase 8 (Homo sapiens) (UniProt Q9BY41); test: Inhibition of human HDAC8 at 1 uM using p53 (379 to 382 residues) derived fluorogenic peptide RHKAcKAc; how it was run: as §1
T3 sequence (whole entry): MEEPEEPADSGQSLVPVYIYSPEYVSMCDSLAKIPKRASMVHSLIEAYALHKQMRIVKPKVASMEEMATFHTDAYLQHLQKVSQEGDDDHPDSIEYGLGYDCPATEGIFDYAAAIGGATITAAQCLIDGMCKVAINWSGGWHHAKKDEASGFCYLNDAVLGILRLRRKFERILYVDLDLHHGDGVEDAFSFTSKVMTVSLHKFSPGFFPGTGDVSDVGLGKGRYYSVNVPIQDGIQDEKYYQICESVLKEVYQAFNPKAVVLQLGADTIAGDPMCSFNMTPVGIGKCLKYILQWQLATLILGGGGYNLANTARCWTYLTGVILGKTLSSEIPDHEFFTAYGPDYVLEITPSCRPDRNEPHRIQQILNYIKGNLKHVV

Histone deacetylase 2 = Histone deacetylase 2 (Homo sapiens, UniProt Q92769); test: Inhibition of human HDAC2 at 1 uM using p53 (379 to 382 residues) derived fluorogenic peptide RHKKAc; how it was run: as §1
Chain of Histone deacetylase 2 (Q92769 whole entry, the tested form may be a part): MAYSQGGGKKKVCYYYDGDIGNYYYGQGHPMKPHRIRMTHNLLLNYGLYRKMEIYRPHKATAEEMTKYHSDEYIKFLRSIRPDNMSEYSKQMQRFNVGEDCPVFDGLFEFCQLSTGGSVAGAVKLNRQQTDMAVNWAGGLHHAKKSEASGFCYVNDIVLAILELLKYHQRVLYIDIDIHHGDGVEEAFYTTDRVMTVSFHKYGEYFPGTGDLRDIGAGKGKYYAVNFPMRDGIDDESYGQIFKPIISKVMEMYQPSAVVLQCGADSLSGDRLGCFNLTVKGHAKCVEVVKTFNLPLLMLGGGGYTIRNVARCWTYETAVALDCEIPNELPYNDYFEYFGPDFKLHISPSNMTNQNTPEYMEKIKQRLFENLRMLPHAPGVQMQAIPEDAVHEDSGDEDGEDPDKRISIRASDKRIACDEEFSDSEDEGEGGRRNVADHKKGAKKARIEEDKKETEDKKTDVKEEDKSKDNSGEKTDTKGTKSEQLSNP

T2 sequence (Q13547 whole entry, the tested form may be a part): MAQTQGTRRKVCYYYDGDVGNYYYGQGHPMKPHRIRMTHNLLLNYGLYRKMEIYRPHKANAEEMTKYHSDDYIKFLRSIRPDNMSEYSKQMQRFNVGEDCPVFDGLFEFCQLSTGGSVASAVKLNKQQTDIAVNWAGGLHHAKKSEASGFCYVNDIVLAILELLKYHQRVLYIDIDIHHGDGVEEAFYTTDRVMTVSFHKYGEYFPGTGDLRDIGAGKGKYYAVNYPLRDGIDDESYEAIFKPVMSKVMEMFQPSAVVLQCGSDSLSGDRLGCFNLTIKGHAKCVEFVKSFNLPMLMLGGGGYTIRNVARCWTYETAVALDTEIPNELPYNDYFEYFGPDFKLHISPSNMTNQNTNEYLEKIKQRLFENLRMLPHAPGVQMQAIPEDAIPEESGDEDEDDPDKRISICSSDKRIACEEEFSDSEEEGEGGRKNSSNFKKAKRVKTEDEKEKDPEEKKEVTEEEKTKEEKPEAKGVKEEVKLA
Chain of Histone deacetylase 3 (Homo sapiens) (O15379 whole entry): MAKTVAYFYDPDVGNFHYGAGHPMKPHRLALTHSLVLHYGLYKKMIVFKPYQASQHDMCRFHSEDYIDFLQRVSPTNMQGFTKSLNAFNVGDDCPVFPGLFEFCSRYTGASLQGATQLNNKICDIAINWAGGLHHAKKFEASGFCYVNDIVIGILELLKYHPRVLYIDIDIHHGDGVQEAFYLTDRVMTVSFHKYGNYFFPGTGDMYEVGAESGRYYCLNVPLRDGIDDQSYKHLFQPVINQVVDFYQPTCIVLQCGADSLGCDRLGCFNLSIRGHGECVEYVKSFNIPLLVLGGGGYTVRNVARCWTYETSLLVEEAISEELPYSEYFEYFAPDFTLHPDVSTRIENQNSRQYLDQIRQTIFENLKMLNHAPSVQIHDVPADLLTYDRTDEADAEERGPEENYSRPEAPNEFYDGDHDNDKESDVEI
Chain of Histone deacetylase 3/Nuclear receptor corepressor 2 (HDAC3/NCoR2) (O15379 whole entry, the tested form may be a part): as the sequence (O15379 whole entry) above
Chain of Histone deacetylase 3/Nuclear receptor corepressor 2 (HDAC3/NCoR2) (Q9Y618 whole entry, further chain, the tested form may be a part): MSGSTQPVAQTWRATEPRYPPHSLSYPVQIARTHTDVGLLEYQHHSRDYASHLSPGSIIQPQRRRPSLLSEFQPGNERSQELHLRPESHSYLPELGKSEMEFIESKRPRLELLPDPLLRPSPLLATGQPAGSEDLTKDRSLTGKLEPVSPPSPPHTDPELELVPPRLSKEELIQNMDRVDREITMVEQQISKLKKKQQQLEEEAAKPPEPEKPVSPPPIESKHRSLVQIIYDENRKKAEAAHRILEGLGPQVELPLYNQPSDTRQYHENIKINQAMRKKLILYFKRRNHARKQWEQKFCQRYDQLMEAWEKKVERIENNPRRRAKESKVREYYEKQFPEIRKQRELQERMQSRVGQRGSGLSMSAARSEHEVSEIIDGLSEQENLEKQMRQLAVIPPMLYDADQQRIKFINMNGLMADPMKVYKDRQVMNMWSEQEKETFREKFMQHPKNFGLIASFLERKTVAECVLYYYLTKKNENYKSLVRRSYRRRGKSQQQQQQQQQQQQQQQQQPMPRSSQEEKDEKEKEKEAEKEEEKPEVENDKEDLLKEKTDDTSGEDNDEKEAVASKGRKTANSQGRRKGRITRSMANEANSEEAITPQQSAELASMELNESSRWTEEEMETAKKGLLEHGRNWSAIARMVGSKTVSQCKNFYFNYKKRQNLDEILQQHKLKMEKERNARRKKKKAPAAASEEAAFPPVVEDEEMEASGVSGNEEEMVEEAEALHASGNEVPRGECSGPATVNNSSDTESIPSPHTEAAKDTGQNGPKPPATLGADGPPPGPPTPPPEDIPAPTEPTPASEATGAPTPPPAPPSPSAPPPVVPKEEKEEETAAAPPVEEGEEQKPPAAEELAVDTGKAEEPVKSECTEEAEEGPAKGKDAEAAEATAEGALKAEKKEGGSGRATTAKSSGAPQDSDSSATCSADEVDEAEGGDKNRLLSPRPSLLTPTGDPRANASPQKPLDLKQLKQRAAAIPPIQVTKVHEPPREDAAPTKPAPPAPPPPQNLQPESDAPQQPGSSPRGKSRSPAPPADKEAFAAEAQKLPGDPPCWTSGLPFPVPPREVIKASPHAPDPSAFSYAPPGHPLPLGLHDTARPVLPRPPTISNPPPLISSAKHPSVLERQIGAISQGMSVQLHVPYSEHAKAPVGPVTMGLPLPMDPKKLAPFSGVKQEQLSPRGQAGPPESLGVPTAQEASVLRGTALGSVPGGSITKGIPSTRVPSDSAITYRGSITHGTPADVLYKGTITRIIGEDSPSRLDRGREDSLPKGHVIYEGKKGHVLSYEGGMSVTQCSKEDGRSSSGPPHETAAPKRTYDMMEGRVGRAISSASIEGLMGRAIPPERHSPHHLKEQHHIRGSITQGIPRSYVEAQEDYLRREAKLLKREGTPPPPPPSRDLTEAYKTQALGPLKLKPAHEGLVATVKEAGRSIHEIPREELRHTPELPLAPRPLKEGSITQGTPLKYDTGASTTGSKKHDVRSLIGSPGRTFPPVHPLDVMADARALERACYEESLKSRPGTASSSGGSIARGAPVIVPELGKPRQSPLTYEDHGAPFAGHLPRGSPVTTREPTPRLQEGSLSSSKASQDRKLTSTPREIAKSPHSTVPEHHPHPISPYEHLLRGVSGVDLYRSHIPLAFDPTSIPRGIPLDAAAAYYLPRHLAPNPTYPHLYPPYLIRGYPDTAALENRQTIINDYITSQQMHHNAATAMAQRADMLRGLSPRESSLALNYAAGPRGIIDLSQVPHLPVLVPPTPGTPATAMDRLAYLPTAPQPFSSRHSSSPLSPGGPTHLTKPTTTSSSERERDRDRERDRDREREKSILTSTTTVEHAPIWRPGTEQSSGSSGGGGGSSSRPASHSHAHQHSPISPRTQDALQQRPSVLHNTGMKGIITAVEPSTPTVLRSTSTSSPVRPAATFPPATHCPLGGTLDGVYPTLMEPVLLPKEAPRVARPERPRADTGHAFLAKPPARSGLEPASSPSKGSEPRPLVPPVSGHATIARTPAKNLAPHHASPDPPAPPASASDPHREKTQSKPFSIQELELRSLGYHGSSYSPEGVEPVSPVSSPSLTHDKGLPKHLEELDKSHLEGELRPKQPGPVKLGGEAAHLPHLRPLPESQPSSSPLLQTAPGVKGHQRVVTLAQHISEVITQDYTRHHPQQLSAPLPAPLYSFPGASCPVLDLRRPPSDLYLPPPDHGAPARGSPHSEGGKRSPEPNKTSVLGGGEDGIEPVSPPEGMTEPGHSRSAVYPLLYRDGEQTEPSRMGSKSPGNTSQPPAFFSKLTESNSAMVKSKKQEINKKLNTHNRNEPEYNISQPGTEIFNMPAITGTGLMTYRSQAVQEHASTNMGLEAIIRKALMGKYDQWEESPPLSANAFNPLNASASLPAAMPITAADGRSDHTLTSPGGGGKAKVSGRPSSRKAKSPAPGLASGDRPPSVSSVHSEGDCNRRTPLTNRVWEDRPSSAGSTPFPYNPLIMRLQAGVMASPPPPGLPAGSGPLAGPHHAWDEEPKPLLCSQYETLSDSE
Chain of Histone deacetylase 5 (Homo sapiens) (Q9UQL6 whole entry, the tested form may be a part): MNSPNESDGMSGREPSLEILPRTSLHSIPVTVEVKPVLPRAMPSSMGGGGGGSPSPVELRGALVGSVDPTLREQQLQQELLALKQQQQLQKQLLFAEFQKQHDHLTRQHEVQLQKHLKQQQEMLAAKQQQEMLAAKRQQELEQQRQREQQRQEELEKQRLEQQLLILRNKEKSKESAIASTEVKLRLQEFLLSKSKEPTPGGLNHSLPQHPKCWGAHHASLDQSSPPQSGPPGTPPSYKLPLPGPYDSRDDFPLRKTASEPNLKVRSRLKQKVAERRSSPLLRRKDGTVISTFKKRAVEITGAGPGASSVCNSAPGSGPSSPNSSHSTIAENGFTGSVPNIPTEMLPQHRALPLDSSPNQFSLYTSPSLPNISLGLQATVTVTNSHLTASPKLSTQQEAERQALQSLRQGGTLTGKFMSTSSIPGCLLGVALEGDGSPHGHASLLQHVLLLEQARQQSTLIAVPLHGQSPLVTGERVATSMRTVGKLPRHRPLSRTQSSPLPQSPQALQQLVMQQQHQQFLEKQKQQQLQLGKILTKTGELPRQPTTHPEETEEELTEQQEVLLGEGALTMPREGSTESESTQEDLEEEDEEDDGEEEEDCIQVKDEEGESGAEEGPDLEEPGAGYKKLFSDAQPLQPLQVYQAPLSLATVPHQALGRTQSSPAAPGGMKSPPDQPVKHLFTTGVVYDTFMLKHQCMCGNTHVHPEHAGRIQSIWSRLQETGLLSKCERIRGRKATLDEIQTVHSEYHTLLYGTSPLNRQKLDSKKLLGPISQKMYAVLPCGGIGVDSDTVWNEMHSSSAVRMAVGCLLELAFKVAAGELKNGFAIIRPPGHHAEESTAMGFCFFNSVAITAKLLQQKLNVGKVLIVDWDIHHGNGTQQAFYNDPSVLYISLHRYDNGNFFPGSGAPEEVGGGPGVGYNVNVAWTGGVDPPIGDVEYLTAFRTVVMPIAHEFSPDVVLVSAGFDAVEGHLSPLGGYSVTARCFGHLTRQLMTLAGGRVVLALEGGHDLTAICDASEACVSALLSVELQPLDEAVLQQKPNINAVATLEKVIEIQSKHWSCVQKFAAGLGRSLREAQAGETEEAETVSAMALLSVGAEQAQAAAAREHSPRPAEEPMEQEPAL

inhibition [1]: Dose-dependent effect | inhibition [2]: 4% | inhibition [3]: 0% | IC50 (Histone deacetylase 1 [4]): > 10000 nM | IC50 [5]: 350 nM | inhibition (Histone deacetylase 1 [6]): 8% | IC50 (MDA-MB-231 [7]): 500 to 1000 nM | IC50 (MDA-MB-231 [9]): ≥ 10000 nM | inhibition [11]: 0% | inhibition (Histone deacetylase 2): 5%
Compound: CC(C)(C(=O)Nc1ccc(C(=O)Nc2ccc(F)cc2N)cc1)c1ccccc1
Activity (MDA-MB-231 [8]): Non-Toxic | Activity (MDA-MB-231 [10]): Active
